Measured values reported in article PMC2606940 (The Journal of General Physiology, 2009).
Where a chain is given by its changes, count along the chain named. Read-outs that look alike come from different tables or passages of the source.

Tests used:
[1] = target: T1, CLC-0 E166C/E127Q/K519M mutant (Torpedo marmorata, UniProt P21564, C212S/E127Q/E166C/K519M); assay type: cell-based; conditions: for IC50: read-out: Apparent affinity (K1/2)
T1 sequence (P21564 1-805 E127Q/E166C/C212S/K519M): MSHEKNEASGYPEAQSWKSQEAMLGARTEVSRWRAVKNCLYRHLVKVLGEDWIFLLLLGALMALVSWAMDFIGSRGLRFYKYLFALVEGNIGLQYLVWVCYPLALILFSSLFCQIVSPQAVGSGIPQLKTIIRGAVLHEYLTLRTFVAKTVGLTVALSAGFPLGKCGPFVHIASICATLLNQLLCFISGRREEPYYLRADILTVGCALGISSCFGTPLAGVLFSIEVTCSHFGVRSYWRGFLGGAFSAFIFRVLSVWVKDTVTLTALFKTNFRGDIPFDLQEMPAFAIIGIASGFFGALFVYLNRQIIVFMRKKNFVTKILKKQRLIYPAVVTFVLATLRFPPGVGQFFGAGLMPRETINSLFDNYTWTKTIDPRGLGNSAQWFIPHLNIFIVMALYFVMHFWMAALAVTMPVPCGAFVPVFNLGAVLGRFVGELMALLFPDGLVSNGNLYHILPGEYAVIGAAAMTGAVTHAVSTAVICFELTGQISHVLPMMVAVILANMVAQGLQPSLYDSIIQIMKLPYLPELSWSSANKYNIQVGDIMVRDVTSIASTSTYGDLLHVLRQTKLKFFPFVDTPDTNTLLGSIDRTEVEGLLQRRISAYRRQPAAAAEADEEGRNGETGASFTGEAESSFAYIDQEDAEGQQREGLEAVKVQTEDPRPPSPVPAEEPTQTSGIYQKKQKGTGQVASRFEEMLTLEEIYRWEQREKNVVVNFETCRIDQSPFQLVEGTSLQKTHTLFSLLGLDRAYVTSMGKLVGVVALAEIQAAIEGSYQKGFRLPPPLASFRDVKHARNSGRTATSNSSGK
How it was run: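 CLC-0 mutants (C212S background) were lipofectamine-transfected into HEK293 cells and recorded 1–3 d later from inside-out patches. Pipette and bath contained 130 mM NaCl, 5 MgCl2, 10 HEPES and 1 EGTA (pH 7.4). Test compound was perfused onto the cytoplasmic side. A +80 mV prepulse preceded steps to steady state. The last-10-ms current was normalized to bracketing blocker-free controls and fitted to a Langmuir function for K1/2.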

[2] = target: T2, CLC-0 E166C/K519M mutant (E127/K519M) (Torpedo marmorata, UniProt P21564, C212S/E166C/K519M); assay type: cell-based; conditions: for IC50: read-out: Apparent affinity (K1/2)
T2 sequence (P21564 1-805 E166C/C212S/K519M): T1 sequence (P21564 1-805 E127Q/E166C/C212S/K519M) with Q127E
How it was run: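 CLC-0 mutants in the C212S background were transfected into HEK293 cells with lipofectamine and recorded 1–3 d later as excised inside-out patches. Both sides held 130 mM NaCl, 5 mM MgCl2, 10 mM HEPES and 1 mM EGTA, pH 7.4. CPA was perfused continuously onto the cytoplasmic face. Steady-state current over the last 10 ms was normalized to bracketing blocker-free controls and fitted to a Langmuir function for K1/2. Values are mean ± SEM of ~4–6 patches.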

O=C(O)COc1ccc(Cl)cc1 [CPA, p-chlorophenoxy acetate]
IC50 ([1]; −40 mV): 457 ± 30 µM
IC50 ([1]; −60 mV): 240 ± 13 µM
IC50 ([1]; −80 mV): 132 ± 6 µM
IC50 ([1]; −100 mV): 75 ± 3 µM
IC50 ([1]; −120 mV): 47 ± 3 µM
IC50 ([1]; −140 mV): 31 ± 2 µM
IC50 ([1]; −160 mV): 22 ± 2 µM
apparent koff ([1]; −160 mV): 11.4 s⁻¹
apparent kon ([1]; −160 mV): 460000 M⁻¹ s⁻¹
IC50 ([2]; −40 mV): 378 ± 7 µM
IC50 ([2]; −60 mV): 271 ± 5 µM
IC50 ([2]; −80 mV): 194 ± 4 µM
IC50 ([2]; −100 mV): 141 ± 5 µM
IC50 ([2]; −120 mV): 98 ± 4 µM
IC50 ([2]; −140 mV): 69 ± 4 µM
IC50 ([2]; −160 mV): 51 ± 4 µM
apparent koff ([2]; −160 mV): 10.5 s⁻¹
apparent kon ([2]; −160 mV): 170000 M⁻¹ s⁻¹
